By IC50 is commonly meant the concentration that inhibits the measured activity by half.

Series [1] concerns the target Butyrophilin subfamily 3 member A1 (Homo sapiens) (UniProt O00481). Nature of the series: Potency index, ratio of HMBPP EC50 to compound EC50 for BTN3A1 in human Vgamma9Vdelta2 T cells.
Series [2] is described as follows: Toxicity in human Vgamma9/Vdelta2 T cells treated for 72 hrs measured on day 11 post last treatment by flow cytometry. Type of series: cell-based, Vgamma9/Vdelta2 T cell. In a few lines:
(§1)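 Human peripheral blood mononuclear cells were treated with compound for 72 h, cultured to day 11, and Vγ9Vδ2 (CD3+/γδ TCR+) cells were assessed by flow cytometry over a dose-response range. Interleukin 2 and untreated controls were included. Runs were done at least three independent times using cells from at least 2 donors.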
For orientation: In flow cytometry, cells or beads pass a laser one at a time.

A further series deals with K562. Nature of the series: Antiproliferative activity against human K562 cells after 72 hrs by fluorescence spectroscopy. Type of series: cell-based. Conditions: K562, 72 h. Put shortly: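 K562 cells at 1 × 10^4 cells/100 μL exposed to compounds for 72 h. Fluorescent viability reagent added for the final 2 h, then fluorescence read. Viability expressed as percent of untreated cells after subtracting a media-only blank.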

For series [3], the target named is Butyrophilin subfamily 3 member A1 (Homo sapiens) (UniProt O00481). Nature of the series: Binding affinity to recombinant C-terminal His-tagged BTN3A1 intracellular domain (unknown origin) expressed in BL21(DE) at […] by isothermal titration calorimetry. In a few lines: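 Full intracellular domain of BTN3A1 was purified as previously described. Protein was at 43 μM and titrant compound at 300–860 μM. Three independent titrations were run per compound.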
Butyrophilin subfamily 3 member A1 (Homo sapiens), sequence (O00481 30-513 limits assumed): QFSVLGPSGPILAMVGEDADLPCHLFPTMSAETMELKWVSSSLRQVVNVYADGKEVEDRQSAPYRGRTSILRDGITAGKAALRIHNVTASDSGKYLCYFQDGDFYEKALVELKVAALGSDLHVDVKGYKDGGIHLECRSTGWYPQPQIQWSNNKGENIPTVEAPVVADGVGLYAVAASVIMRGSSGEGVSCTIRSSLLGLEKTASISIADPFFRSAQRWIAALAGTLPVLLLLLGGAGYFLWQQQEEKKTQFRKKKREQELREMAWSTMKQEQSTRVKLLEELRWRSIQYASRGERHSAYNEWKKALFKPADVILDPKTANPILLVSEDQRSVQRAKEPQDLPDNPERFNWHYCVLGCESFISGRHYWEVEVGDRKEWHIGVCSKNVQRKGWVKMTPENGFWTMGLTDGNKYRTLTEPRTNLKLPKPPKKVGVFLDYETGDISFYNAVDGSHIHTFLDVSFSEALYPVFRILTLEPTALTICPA
(In general: Isothermal titration calorimetry measures the heat released or taken up as one component is titrated into another.)

The nature of series [4]: Safety index, ratio of HMBPP IC50 to compound IC50 for human K562 cells. Particulars: read-out: Ratio IC50. Type of series: ADME, cell-based. In a few lines: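 Direct K562 toxicity: 1 × 10^4 cells/100 μL exposed to compounds for 72 h, with cell quantibluo reagent added for the final 2 h and a fluorescence read-out. Viable cells were expressed as % of untreated control after subtracting a media-only blank, giving an IC50. The fold value divides the reference IC50 by the test IC50.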

Series [5] in a line: Toxicity in human Vgamma9/Vdelta2 T cells at >= 10 uM treated for 72 hrs measured on day 11 post last treatment by flow cytometry. The series is classed as cell-based. Particulars: vgamma9/vdelta2 t cell. In a few lines:
as §1

Series [6] is described as follows: Selectivity index, ratio of IC50 for human Vgamma9Vdelta2 T cells to EC50 for BTN3A1 in human Vgamma9Vdelta2 T cells. Type of series: functional.
The target of series [7] is Butyrophilin subfamily 3 member A1 (Homo sapiens) (UniProt O00481). Nature of the series: Activation of BTN3A1 in human Vgamma9Vdelta2 T cells assessed as induction of interleukin 2 stimulated cell proliferation by measuring increase in CD3 positive cells at 0.1 uM treated for 72 hrs measured on day 11 post last treatment by flow cytometry. Type of series: cell-based. In a few lines: (§2)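 Human peripheral blood mononuclear cells exposed to compound for 72 h together with interleukin 2, then grown for 11 days. CD3+/γδ TCR+ cells were scored by flow cytometry. […] Negative controls were cells with or without interleukin 2 and no compound. Bars show mean and SD, n=3, with ANOVA and Tukey post-hoc test.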

The target is the same in series [8]. Nature of the series: Activation of BTN3A1 in human Vgamma9Vdelta2 T cells assessed as induction of interleukin 2 stimulated cell proliferation by measuring increase in gammadelta T cell receptor positive cells at 0.1 uM treated for 72 hrs measured on day 11 post last treatment by flow cytometry. In a few lines: as §2
Series [9] has the same target. The experiment in a line: Binding affinity to recombinant C-terminal His-tagged BTN3A1 intracellular domain (unknown origin) expressed in BL21(DE) assessed as change in entropy at 240 uM by isothermal titration calorimetry.
Series [10] has the same target. The experiment in a line: Binding affinity to recombinant C-terminal His-tagged BTN3A1 intracellular domain (unknown origin) expressed in BL21(DE) assessed as change in entropy at 480 uM by isothermal titration calorimetry. In a few lines:
(§3)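 Purified full BTN3A1 intracellular domain at 43 μM titrated with compound at 300–860 μM by isothermal titration calorimetry. Three independent titrations per compound.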

The target is the same in series [11]. Nature of the series: Binding affinity to recombinant C-terminal His-tagged BTN3A1 intracellular domain (unknown origin) expressed in BL21(DE) assessed as change in entropy at 688 uM by isothermal titration calorimetry. In a few lines: as §3
Series [12] shares this target. Nature of the series: Inhibition of HMBPP binding to recombinant C-terminal His-tagged BTN3A1 intracellular domain (unknown origin) expressed in BL21(DE) assessed as change in entropy of HMBPP binding at 10-fold higher dose of compound by isothermal titration calorimetry (reference value: 19 kJ/mol). The series is classed as cell-based.
The target is the same in series [13]. Nature of the series: Inhibition of HMBPP binding to recombinant C-terminal His-tagged BTN3A1 intracellular domain (unknown origin) expressed in BL21(DE) assessed as change in entropy of HMBPP binding at 100-fold molar excess of compound by isothermal titration calorimetry (reference value: 19 kJ/mol). Type of series: cell-based.
Series [14] has the same target. The experiment in a line: Inhibition of HMBPP binding to recombinant C-terminal His-tagged BTN3A1 intracellular domain (unknown origin) expressed in BL21(DE) by isothermal titration calorimetry.

Calls of active or inactive are those of the source. No cut-off for these calls is given here.

Turning to `C/C(=C\CCP(=O)(O)O)CO`, the Ratio EC50 in [1] came out at 0.00013.

For the compound `COP(=O)(CC/C=C(\C)CO)CP(=O)(OC)OC` (configuration not stated), in [2], the IC50 at 72 h was above 100 µM. Besides, in the series with K562, the IC50 was above 100 µM.

Consider `C/C(=C\CCP(=O)(CP(=O)(OCOC(=O)C(C)(C)C)OCOC(=O)C(C)(C)C)OCOC(=O)C(C)(C)C)CO` (configuration not stated), for which the result in [3] was inactive. Besides, the midpoint of inhibition in series [2], the IC50 at 72 h, lay at 3.5 µM. Moreover, in series [4], the selectivity ratio is above 29. Besides, in series [5], the Activity entry is “Toxic”. Further, the “Ratio IC50/EC50” value in series [6] is 85. Further, the result in series [7] and in series [8] was Active.

Consider `C/C(=C\CCP(=O)(O)CP(=O)(O)O)CO`, for which the concentration for half-maximal inhibition (IC50) at 72 h in [2] was above 100 µM. Besides, the TdeltaS in [9] is -12 kcal/mol; in [10] it was -13.2 kcal/mol; in series [11] it was -12.1 kcal/mol. The IC50 with K562 is above 100 µM.

`C/C(=C\CCP(=O)(OCOC(=O)C(C)(C)C)OCOC(=O)C(C)(C)C)CO` yielded an IC50 at 72 h in [2] of 0.6 µM. The Ratio EC50 in series [1] was 0.094. Moreover, the “Ratio IC50/EC50” value in [6] turned out to be 110. Further, the result in series [7] and in series [8] was Active.

`CC(C)=CCCP(=O)(CP(=O)(OCOC(=O)C(C)(C)C)OCOC(=O)C(C)(C)C)OCOC(=O)C(C)(C)C` (configuration not stated) had a concentration for half-maximal inhibition (IC50) at 72 h in series [2] above 100 µM. Moreover, in [4], the selectivity ratio was above 10. This compound yielded a half-inhibitory concentration (IC50) in the series on K562 of 9.7 µM.

Compound `C/C(=C\COP(=O)(O)OP(=O)(O)O)CO` registered an IC50 at 72 h in series [2] of 0.5 µM. The result in series [7] and in [8] was Active. Further, the IC50 in the series with K562 is above 100 µM.

In series [2], `CC(C)=CCCP(=O)(O)CP(=O)(O)O` came in with a half-inhibitory concentration (IC50) at 72 h above 100 µM. Further, the TdeltaS in series [12] is -1.1 kcal/mol; in series [13], 6.69 kcal/mol. In series [14], the inhibition entry was “Dose-dependent effect”. Also, in the series on K562, the IC50 is above 100 µM.

(Values after ChEMBL document CHEMBL4007426, “Phosphinophosphonates and Their Tris-pivaloyloxymethyl Prodrugs Reveal a Negatively Cooperative Butyrophilin Activation Mechanism” (J Med Chem, 2017).)
